Columns and labels:
[1] = tested on: Cercospora beticola; test: Fungicidal activity against Cercospora beticola at 50 ug/ml by growth inhibition method; format: functional; conditions: read-out: GI
Method in brief: (§1)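 Mycelial growth inhibition on potato dextrose agar. The panel covered Alternaria solani, Botrytis cinerea, Cercospora arachidicola, C. beticola, Colletotrichum lagenarium, Fusarium oxysporum, Gibberella zeae, Puccinia triticina, Phytophthora infestans, Physalospora piricola, Pellicularia sasakii and Rhizoctonia solani.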

[2] = tested on: Tobacco mosaic virus; test: In vivo antiviral activity against Tobacco mosaic virus (TMV) infected tobacco leaves assessed as protective effect at 100 ug/ml treated 12 hr before viral inoculation measured at 2-3 days after viral challenge; format: functional
Method in brief: (§2)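 Six-leaf tobacco; compound solution smeared over whole leaves, dried in greenhouse, then after 12 h TMV (5.88 10-2 μg/mL) rubbed onto upper three leaves, with solvent on lower three leaves as control. Local lesions counted 2-3 days post-inoculation, three repetitions. Inhibition (%) = (CK − A)/CK × 100 from mean lesion numbers.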

[3] = tested on: Tobacco mosaic virus; test: In vivo antiviral activity against Tobacco mosaic virus (TMV) infected tobacco leaves assessed as protective effect at 500 ug/ml treated 12 hr before viral inoculation measured at 2-3 days after viral challenge; format: functional; method in brief: as §2
[4] = tested on: Fusarium graminearum; test: Fungicidal activity against Fusarium graminearum at 50 ug/ml by growth inhibition method; format: functional; conditions: read-out: GI; method in brief: as §1
[5] = tested on: Nicotiana tabacum; test: Phytotoxicity against Nicotiana tabacum (tobacco) plant; format: organism-based; conditions: in vivo
[6] = tested on: Tobacco mosaic virus; test: In vivo antiviral activity against Tobacco mosaic virus (TMV) infected tobacco leaves assessed as curative effect at 500 ug/ml treated after viral inoculation measured at 2-3 days after viral challenge; format: functional
Method in brief: (§3)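 Curative test: whole six-leaf tobacco leaves rubbed with TMV (5.88 10-2 μg/mL), dried in greenhouse, then compound smeared on upper three leaves and solvent on lower three as control. Local lesions scored 2-3 days after inoculation, three repetitions. Inhibition (%) = (CK − A)/CK × 100 on mean lesion numbers.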

[7] = tested on: Tobacco mosaic virus; test: In vivo antiviral activity against Tobacco mosaic virus (TMV) infected tobacco leaves assessed as curative effect at 100 ug/ml treated after viral inoculation measured at 2-3 days after viral challenge; format: functional; method in brief: as §3
[8] = tested on: Puccinia triticina; test: Fungicidal activity against Puccinia triticina at 50 ug/ml by growth inhibition method; format: functional; conditions: read-out: GI; method in brief: as §1
[9] = tested on: Thanatephorus cucumeris; test: Fungicidal activity against Thanatephorus cucumeris at 50 ug/ml by growth inhibition method; format: functional; conditions: read-out: GI; method in brief: as §1
[10] = tested on: Colletotrichum lagenaria; test: Fungicidal activity against Colletotrichum lagenaria at 50 ug/ml by growth inhibition method; format: functional; conditions: read-out: GI; method in brief: as §1
[11] = tested on: Tobacco mosaic virus; test: In vivo antiviral activity against Tobacco mosaic virus (TMV) infected tobacco leaves assessed as inactivation effect at 100 ug/ml co-treated with virus for 30 min before inoculation onto leaves measured at 2-3 days after viral challenge; format: functional
Method in brief: (§4)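 TMV (5.88 10-2 μg/mL) mixed with equal volume of compound solution for 30 min, then rubbed onto upper three leaves of six-leaf tobacco; solvent on lower three leaves as control. Lesions counted 2-3 days later, three repetitions. Inhibition (%) = (CK − A)/CK × 100 from mean lesion counts.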

[12] = tested on: Tobacco mosaic virus; test: In vitro antiviral activity against Tobacco mosaic virus (TMV) infected tobacco leaves at 100 ug/ml; format: functional
[13] = tested on: Alternaria solani; test: Fungicidal activity against Alternaria solani at 50 ug/ml by growth inhibition method; format: functional; conditions: read-out: GI; method in brief: as §1
[14] = tested on: Rhizoctonia solani; test: Fungicidal activity against Rhizoctonia solani at 50 ug/ml by growth inhibition method; format: functional; conditions: read-out: GI; method in brief: as §1
[15] = tested on: Tobacco mosaic virus; test: In vivo antiviral activity against Tobacco mosaic virus (TMV) infected tobacco leaves assessed as inactivation effect at 500 ug/ml co-treated with virus for 30 min before inoculation onto leaves measured at 2-3 days after viral challenge; format: functional; method in brief: as §4
[16] = tested on: Mycosphaerella arachidis; test: Fungicidal activity against Mycosphaerella arachidis at 50 ug/ml by growth inhibition method; format: functional; conditions: read-out: GI; method in brief: as §1
[17] = tested on: Nicotiana tabacum; test: Induction of systemic acquired resistance activity in TMV infected-Nicotiana tabacum (tobacco) leaves at 50 ug/ml; format: functional
Method in brief: (§5)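 Tobacco/TMV system used for systemic acquired resistance induction. Inhibition ratio calculated from mean lesion numbers on inoculated leaves relative to corresponding control. Tiadinil and ribavirin run as controls.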

[18] = tested on: Tobacco mosaic virus; test: In vitro antiviral activity against Tobacco mosaic virus (TMV) infected tobacco leaves at 500 ug/ml; format: functional
[19] = tested on: Phytophthora infestans; test: Fungicidal activity against Phytophthora infestans at 50 ug/ml by growth inhibition method; format: functional; conditions: read-out: GI; method in brief: as §1
[20] = tested on: Botryosphaeria berengeriana; test: Fungicidal activity against Botryosphaeria berengeriana at 50 ug/ml by growth inhibition method; format: functional; conditions: read-out: GI; method in brief: as §1
[21] = tested on: Nicotiana tabacum; test: Induction of systemic acquired resistance activity in TMV infected-Nicotiana tabacum (tobacco) leaves at 100 ug/ml; format: functional; method in brief: as §5
[22] = tested on: Fusarium oxysporum; test: Fungicidal activity against Fusarium oxysporum at 50 ug/ml by growth inhibition method; format: functional; conditions: read-out: GI; method in brief: as §1
[23] = tested on: Tobacco mosaic virus; test: In vitro antiviral activity against Tobacco mosaic virus (TMV) infected tobacco leaves at 200 ug/ml; format: functional
[24] = tested on: Botrytis cinerea; test: Fungicidal activity against Botryotinia fuckeliana at 50 ug/ml by growth inhibition method; format: functional; conditions: read-out: GI; method in brief: as §1

Row | Compound | inhibition of growth at 50 µg/mL [1] [%] | Activity [2] [%] | Activity [3] [%] | inhibition of growth at 50 µg/mL [4] [%] | Activity [5] | Activity [6] [%] | Activity [7] [%] | inhibition of growth at 50 µg/mL [9] [%] | inhibition of growth at 50 µg/mL [10] [%] | Activity [11] [%] | inhibition at 100 µg/mL [12] [%] | inhibition of growth at 50 µg/mL [13] [%] | inhibition of growth at 50 µg/mL [14] [%] | Activity [15] [%] | inhibition of growth at 50 µg/mL [16] [%] | Activity [17] [%] | inhibition at 500 µg/mL [18] [%] | inhibition of growth at 50 µg/mL [19] [%] | inhibition of growth at 50 µg/mL [20] [%] | Activity [21] [%] | other results
1 | Cc1ccc(N(C(=O)c2nnsc2C)C(C(=O)NC2CCCCC2)c2cccc(Cl)c2)cc1F (centres undefined) | 25 | 29 | 67 | 27 | Non-toxic | 40 | 0 | 0 | 0 | 69 | 14 | 25 | 39 | 79 | 27 | 30 | 18 | 44 | 8 | 22 | inhibition of growth at 50 µg/mL [8]: 14%
2 | Cc1ccc(N(C(=O)c2nnsc2C)C(C(=O)NC2CCCCC2)c2ccc(F)cc2)cc1F (centres undefined) | 0 | 6 | 17 | 0 | Non-toxic | 52 | 20 | 87 | 14 | 69 | 24 | 0 | 2 | 79 | 9 | 41 | 44 | 25 | 0 | 41 | inhibition of growth at 50 µg/mL [8]: 0%
3 | Cc1ccc(N(C(=O)c2nnsc2C)C(C(=O)NC(C)C)c2ccccc2F)cc1F (centres undefined) | 13 | 27 | 60 | 27 | Non-toxic | 60 | 47 | 0 | 14 | 73 | 16 | 38 | 15 | 74 | 0 | 59 | 46 | 44 | 0 | 7 | inhibition of growth at 50 µg/mL [8]: 0%
4 | Cc1ccc(N(C(=O)c2nnsc2C)C(C(=O)NC(C)C)c2ccccc2C(F)(F)F)cc1F (centres undefined) | 13 | 5 | 44 | 27 | Non-toxic | 44 | 32 | 15 | 36 | 67 | 57 | 13 | 17 | 65 | 9 | 30 | 71 | 44 | 0 | 60 | inhibition of growth at 50 µg/mL [8]: 0%
5 | Cc1ccc(N(C(=O)c2nnsc2C)C(C(=O)NC(C)C)c2ccc(O)cc2)cc1F (centres undefined) | 0 | 71 | 76 | 0 | Non-toxic | 55 | 28 | 4 | 0 | 51 | 26 | 0 | 0 | 72 | 0 | 36 | 35 | 0 | 0 | 7 | inhibition of growth at 50 µg/mL [8]: 0%
6 | Cc1cccc(C(C(=O)NC(C)C)N(C(=O)c2nnsc2C)c2ccc(C)c(Cl)c2)c1 (centres undefined) | 17 | 14 | 48 | 37 | Non-toxic | 40 | 33 | 63 | 13 | 72 |  | 44 |  | 82 | 38 | 65 | 34 | 8 | 51 | 49 | inhibition of growth at 50 µg/mL [22]: 14%; inhibition at 200 µg/mL [23]: 18%; inhibition of growth at 50 µg/mL [24]: 76%
7 | Cc1ccc(N(C(=O)c2nnsc2C)C(C(=O)NC(C)C)c2ccccc2C)cc1Cl (centres undefined) | 17 | 13 | 38 | 37 | Non-toxic | 42 | 21 | 69 | 10 | 23 |  | 40 |  | 50 | 21 | 37 | 12 | 10 | 31 | 0 | inhibition of growth at 50 µg/mL [22]: 19%; inhibition at 200 µg/mL [23]: 58%; inhibition of growth at 50 µg/mL [24]: 76%
8 | Cc1ccc(N(C(=O)c2nnsc2C)C(C(=O)NC(C)C)c2ccc([N+](=O)[O-])cc2)cc1F (centres undefined) | 25 | 26 | 27 | 0 | Non-toxic | 17 | 0 | 22 | 0 | 65 | 9 | 0 | 17 | 62 | 27 | 66 | 25 | 13 | 0 | 7 | inhibition of growth at 50 µg/mL [8]: 0%
9 | Cc1ccc(N(C(=O)c2nnsc2C)C(C(=O)NC(C)C)c2ccccc2)cc1Cl (centres undefined) | 0 | 40 | 57 | 13 | Non-toxic | 46 | 30 | 64 | 11 | 50 |  | 39 |  | 65 | 21 | 33 | 43 | 12 | 47 | 41 | inhibition of growth at 50 µg/mL [22]: 36%; inhibition at 200 µg/mL [23]: 30%; inhibition of growth at 50 µg/mL [24]: 85%
10 | Cc1ccc(NC(=O)c2snnc2C)cc1Cl [TIADINIL] | 40 | 57 | 75 | 36 | Non-toxic | 58 | 46 | 46 |  | 42 | 25 |  | 1 | 59 | 18 | 50 | 48 | 46 | 74 | 52 | inhibition of growth at 50 µg/mL [22]: 48%; inhibition of growth at 50 µg/mL [24]: 67%
